This note sets out measurements from PubChem BioAssay AID1381 (University of Pittsburgh Molecular Library Screening Center, 2008).

About 1,000 (0.45%) of roughly 220,000 compounds were called active.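 The calls were made as follows: active = plate z-score of nuclear minus cytoplasmic receptor signal below a set negative limit, without overly bright fluorescence or cell loss (cut at about -3.5 in these data, passing the limit was not always enough); inactive = the rest, inconclusive results apart.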 For the sample, actives were picked, then their nearest neighbours and some compounds at random.

The nature of this assay: inhibitors of GR-EGFP nuclear translocation, primary screen, dynein cargo transport inhibitor project, imaging, high-content, 3617.4 mouse cells (AID 1381). Particulars: stimulated with dexamethasone, 1 µM. Put shortly: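 Schedule: 48 h induction, then 1 h compound, then 30 min agonist, 37 °C. Buffer or medium: tetracycline-free induction medium containing charcoal-stripped FBS. Reagent: 1.0 µM final dexamethasone stimulus. Evaluation: nuclear versus cytoplasmic GR-EGFP signal, averaged per well. Signal: high-content fluorescence imaging after fixation.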

The mark [1] stands for this setting: measured here: cell count per field, at 20 µM.
Where [2] appears, read: measured here: cytoplasmic GR-EGFP intensity, at 20 µM, stronger effect = higher value.
Where [3] appears, read: measured here: nuclear GR-EGFP intensity, at 20 µM, stronger effect = lower value.
Setting [4] is: measured here: cell count per field, at 50 µM.
Setting [5] is: measured here: cytoplasmic GR-EGFP intensity, at 50 µM, stronger effect = higher value.
The mark [6] stands for this setting: measured here: nuclear GR-EGFP intensity, at 50 µM, stronger effect = lower value.

As for `O=C(/C=C/c1cnc2ccccc2n1)NC1CCCCCC1`, the z-score reads like this: (at 20 µM, stronger effect = lower value) 0.072 (inactive); under setting [1], -0.372; under setting [2], -0.262; under setting [3], -0.0867.

As to `COc1cc2c(cc1O)C(SC)=NC(C)(C)C2`, the z-score is -4 (active) (at 50 µM, stronger effect = lower value); -1.21 under setting [4]; 2.4 under setting [5]; -1.15 under setting [6].

With `Cn1cnnc1SCC(=O)NNC(=O)COc1ccc(Br)cc1`, the z-score (at 20 µM, stronger effect = lower value) is 0.431 (inactive); the z-score under setting [1] was 0.453; the z-score under setting [2] was -0.218; the z-score under setting [3] was determined as -0.126.

On to `O=C(CC(NC(=O)c1ccccc1)c1ccccc1)Nc1ccc(F)c(F)c1` (stereo unspecified), for which the z-score was -0.729 (inactive) (at 20 µM, stronger effect = lower value); 0.477 under setting [1]; -0.215 under setting [2]; -0.567 under setting [3].

Take `O=C(NCCCN1CCOCC1)c1ccc([N+](=O)[O-])cc1[N+](=O)[O-]`: the z-score (at 20 µM, stronger effect = lower value) is -0.163 (inactive); the z-score under setting [1] is 0.317; the z-score under setting [2] was -0.243; the z-score under setting [3] amounted to 0.0502.

Regarding `C/C(CC(=O)Nc1cccc(C(F)(F)F)c1)=N\NC(=O)C(=O)NCC(C)C`, the z-score is, setting by setting: (at 20 µM, stronger effect = lower value) -0.981 (inactive); under setting [1], 0.594; under setting [2], -0.237; under setting [3], -0.369.

`COc1ccc(NC(=S)Nc2ccccc2Cl)cn1`: the z-score was 1.03 (inactive) (at 20 µM, stronger effect = lower value); -0.0291 under setting [1]; -0.33 under setting [2]; 0.285 under setting [3].

With `NS(=O)(=O)c1ccc(CCNC(=O)NC2CCCCC2)cc1`, the z-score reads like this: (at 20 µM, stronger effect = lower value) 0.431 (inactive); under setting [1], 0.299; under setting [2], -0.269; under setting [3], 0.126.

As for `CCOC(=O)C1=C(C)OC(N)=C(C#N)C1c1cncc(-c2ccc(F)cc2)c1` (stereo unspecified), the z-score was -3.9 (active) (at 20 µM, stronger effect = lower value); -0.136 under setting [1]; 0.28 under setting [2]; -1.42 under setting [3].

For the compound `O=C(Nc1ccc(Cl)cc1)c1ccsn1`, the z-score was 1.02 (inactive) (at 20 µM, stronger effect = lower value); -1.19 under setting [1]; -0.158 under setting [2]; 1.14 under setting [3].

For the compound `O=[N+]([O-])c1cc(S(=O)(=O)CCCN2CCOCC2)ccc1F`, the z-score reads like this: (at 20 µM, stronger effect = lower value) -4.25 (active); under setting [1], 0.317; under setting [2], 1.15; under setting [3], -2.3.

Consider `CCOc1ccc(C(=O)NC2CCN(CC(=O)NCc3cccs3)CC2)cc1`, for which the z-score reads like this: (at 20 µM, stronger effect = lower value) -1.07 (inactive); under setting [1], -0.199; under setting [2], -0.19; under setting [3], -0.737.

For `CCOC(=O)C(=CNc1cccc(C)n1)C(=O)OCC`, the z-score was 0.995 (inactive) (at 20 µM, stronger effect = lower value); 0.752 under setting [1]; -0.214 under setting [2]; 0.879 under setting [3].

As to `CC(C)(C)OC(=O)NCCCCCC(=O)N/N=C/c1coc2ccccc2c1=O`, the z-score is -0.131 (inactive) (at 20 µM, stronger effect = lower value); -0.0505 under setting [1]; -0.202 under setting [2]; -0.314 under setting [3].

As to `COc1ccc(-n2cnc3cc(C(=O)NC4CCCC4)ccc32)cc1`, the z-score reads like this: (at 20 µM, stronger effect = lower value) 0.728 (inactive); under setting [1], -0.477; under setting [2], -0.235; under setting [3], 0.5.

Regarding `COC(=O)C(C(=O)Nc1cccc(Cl)c1C)C1CCCC1` (stereo unspecified), the z-score by setting is: (at 20 µM, stronger effect = lower value) 0.289 (inactive); under setting [1], 0.616; under setting [2], 0.0155; under setting [3], -0.208.

Regarding `CCOC(=O)C1=C(CC)OC(N)=C(C#N)C1c1ccc(F)cc1F` (stereo unspecified), the z-score (at 20 µM, stronger effect = lower value) is -3.05 (inactive); the z-score under setting [1] stood at -0.462; the z-score under setting [2] is 0.472; the z-score under setting [3] is -1.28.

Turning to `Cc1ccc(C(C)NC(=O)Cn2nc(C)c([N+](=O)[O-])c2C)cc1` (stereo unspecified), the z-score was -0.784 (inactive) (at 20 µM, stronger effect = lower value); 0.727 under setting [1]; -0.261 under setting [2]; -0.607 under setting [3].

`C[C@H](NC(=O)OC(C)(C)C)c1nnc(SCC(N)=O)o1`: the z-score reads like this: (at 20 µM, stronger effect = lower value) 0.077 (inactive); under setting [1], -0.312; under setting [2], -0.175; under setting [3], 0.307.

For the compound `Nc1ncnc(Nc2cccc(Cl)c2Cl)n1`, the z-score is, setting by setting: (at 20 µM, stronger effect = lower value) -1.6 (inactive); under setting [1], 0.756; under setting [2], -0.225; under setting [3], -1.2.

For the compound `COc1ccc(Cl)cc1CSc1ncn[nH]1`, the z-score (at 20 µM, stronger effect = lower value) was 1 (inactive); the z-score under setting [1] was found to be -0.49; the z-score under setting [2] came out at -0.24; the z-score under setting [3] was found to be 0.812.

`CC(NC(=S)Nc1ccccc1)C1COc2ccccc2O1` (stereo unspecified): the z-score runs as follows: (at 20 µM, stronger effect = lower value) 0.289 (inactive); under setting [1], 0.134; under setting [2], -0.0607; under setting [3], 0.355.

On to `O=C(Nn1c(SCc2ccc([N+](=O)[O-])cc2)nc2ccccc2c1=O)c1ccc(F)cc1`, for which the z-score (at 20 µM, stronger effect = lower value) is -0.621 (inactive); the z-score under setting [1] is 3.84; the z-score under setting [2] is -0.327; the z-score under setting [3] is -0.596.

Consider `O=C(NCCCN1CCCCC1)c1ccc2c(c1)NC(=O)C(N1CCOCC1)S2` (stereo unspecified), for which the z-score by setting is: (at 20 µM, stronger effect = lower value) 0.104 (inactive); under setting [1], -0.224; under setting [2], -0.224; under setting [3], -0.851.

In the case of `O=C(Nc1ccccc1Cl)c1ccc2nsnc2c1`, the z-score reads like this: (at 20 µM, stronger effect = lower value) -0.891 (inactive); under setting [1], 0.488; under setting [2], -0.235; under setting [3], -0.5.

Take `O=Cc1ccc(Oc2cccc(C(F)(F)F)c2)nc1`: the z-score runs as follows: (at 20 µM, stronger effect = lower value) 1.74 (inactive); under setting [1], -2.12; under setting [2], 0.359; under setting [3], 1.33.

For the compound `Clc1ccc(CN2CCN(/N=C/c3cccnc3)CC2)cc1`, the z-score runs as follows: (at 20 µM, stronger effect = lower value) -0.266 (inactive); under setting [1], 0.201; under setting [2], -0.295; under setting [3], -0.167.

In the case of `CC(OC(=O)c1ccccc1N1C(=O)C2C3CCC(C3)C2C1=O)C(=O)c1ccccc1` (stereo unspecified), the z-score (at 20 µM, stronger effect = lower value) is 0.064 (inactive); the z-score under setting [1] stood at -1.14; the z-score under setting [2] is -0.233; the z-score under setting [3] is -0.118.

As for `CCN(CC)c1ccc2cc(C(=O)O)c(=O)oc2c1`, the z-score is, setting by setting: (at 20 µM, stronger effect = lower value) 0.513 (inactive); under setting [1], -0.14; under setting [2], -0.259; under setting [3], 0.0952.

For the compound `CCCCCCc1cc2cc(-c3nnc(-c4cccc(OC)c4)o3)c(=O)oc2cc1O`, the z-score is -2.6 (inactive) (at 50 µM, stronger effect = lower value); -0.146 under setting [4]; 22.1 under setting [5]; 2.79 under setting [6].

For the compound `CC(=O)NCC(=O)N1CCCC(C(=O)c2ccc3c4c(cccc24)CC3)C1` (stereo unspecified), the z-score was 0.368 (inactive) (at 20 µM, stronger effect = lower value); -0.117 under setting [1]; -0.201 under setting [2]; 0.261 under setting [3].

As for `Cc1cccc(NC(=S)N2CCC(c3nc4ccccc4s3)CC2)c1`, the z-score (at 20 µM, stronger effect = lower value) was -0.203 (inactive); the z-score under setting [1] was 0.43; the z-score under setting [2] stood at -0.197; the z-score under setting [3] was -0.339.

As for `CC1=C/C(=N\OS(=O)(=O)c2ccccc2)C=CC1=O`, the z-score is -4.5 (active) (at 50 µM, stronger effect = lower value); -1.11 under setting [4]; 1.28 under setting [5]; -2.71 under setting [6].

As for `CCn1c(SCC(=O)Nc2nc(C)cs2)nnc1C(C)NC(=O)c1ccccc1` (stereo unspecified), the z-score is 0.931 (inactive) (at 20 µM, stronger effect = lower value); -0.274 under setting [1]; -0.247 under setting [2]; -0.608 under setting [3].

Turning to `O=C(Nc1ccccc1)c1nnsc1S(=O)(=O)c1ccc(Cl)cc1`, the z-score runs as follows: (at 20 µM, stronger effect = lower value) -5.03 (active); under setting [1], 0.905; under setting [2], 0.759; under setting [3], -1.85.

As for `COCCn1c(C)cc(C(=O)COC(=O)/C=C/c2cccc(OC)c2)c1C`, the z-score (at 20 µM, stronger effect = lower value) was -0.49 (inactive); the z-score under setting [1] turned out to be 0.119; the z-score under setting [2] is -0.317; the z-score under setting [3] was -0.136.

With `O=[N+]([O-])c1ccc(NCCCN2CCOCC2)c(Cl)c1`, the z-score is 0.346 (inactive) (at 20 µM, stronger effect = lower value); -0.149 under setting [1]; 0.0336 under setting [2]; 0.676 under setting [3].

`Cc1c(C#N)c(NC(=O)c2ccccc2)n(Cc2ccccc2)c1C`: the z-score (at 20 µM, stronger effect = lower value) is -0.291 (inactive); the z-score under setting [1] was 0.341; the z-score under setting [2] was found to be -0.155; the z-score under setting [3] was determined as -0.456.

In the case of `Cc1c(C(=O)Nc2ccccc2)sc2nc3n(c(=O)c12)CCCCC3`, the z-score (at 20 µM, stronger effect = lower value) is 0.507 (inactive); the z-score under setting [1] was 0.149; the z-score under setting [2] is -0.32; the z-score under setting [3] was 0.154.

On to `Cc1ccc(-c2cc(C(=O)NCC3CCCO3)c3ccccc3n2)o1` (stereo unspecified), for which the z-score was -4.29 (active) (at 50 µM, stronger effect = lower value); 0.456 under setting [4]; 0.668 under setting [5]; -1.96 under setting [6].

In the case of `O=C(O)c1ccccc1OCc1ccccc1Cl`, the z-score is, setting by setting: (at 20 µM, stronger effect = lower value) 1.56 (inactive); under setting [1], -0.166; under setting [2], -0.834; under setting [3], 1.06.

Take `CC(=O)Cn1ncc(N2CCOCC2)c(Br)c1=O`: the z-score reads like this: (at 20 µM, stronger effect = lower value) 1.61 (inactive); under setting [1], -0.679; under setting [2], -0.251; under setting [3], 0.837.

Take `O=C1/C(=C\c2cccnc2)CN(Cc2ccccc2)C/C1=C\c1cccnc1`: the z-score reads like this: (at 20 µM, stronger effect = lower value) -3.59 (active); under setting [1], -0.00204; under setting [2], 0.672; under setting [3], -2.16.

With `COc1ccc(-c2csc(-c3cccs3)n2)cc1OC`, the z-score reads like this: (at 20 µM, stronger effect = lower value) 0.847 (inactive); under setting [1], 0.288; under setting [2], -0.331; under setting [3], 0.694.
